Measurements reported in ChEMBL document CHEMBL4689842, “EUbOPEN Chemogenomics Library wave 1” (2021).

Test system: Fibroblast
Assay: Multiplex assay against human fibroblast
Type: toxicity, cell-based
Outline: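 Imaging took place on a CQ1 microscope at 37°C and 5% CO2 once compound had been added to live cells stained at seeding with Hoechst33342, BioTracker Green Microtubule Cytoskeleton Dye, MitoTracker Red and Annexin V Alexa Fluor 680. CellPathfinder machine-learning gating classed cells as Hoechst high-intensity objects or normal cells, classed normal cells as having healthy, pyknosed or fragmented nuclei, and classed pyknosed cells as mitotic or apoptotic. Tubulin, mitochondrial-mass and membrane-permeability phenotypes are per cents of the healthy-nucleus cells.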

[1] = 12 h, 1 µM, compound concentration 1 uM, replicate 1
[2] = 12 h, 1 µM, compound concentration 1 uM, replicate 2
[3] = 12 h, 10 µM, compound concentration 10 uM, replicate 1
[4] = 12 h, 10 µM, compound concentration 10 uM, replicate 2
[5] = 24 h, 1 µM, compound concentration 1 uM, replicate 1
[6] = 24 h, 1 µM, compound concentration 1 uM, replicate 2
[7] = 24 h, 10 µM, compound concentration 10 uM, replicate 1
[8] = 24 h, 10 µM, compound concentration 10 uM, replicate 2
[9] = 48 h, 1 µM, compound concentration 1 uM, replicate 1
[10] = 48 h, 1 µM, compound concentration 1 uM, replicate 2
[11] = 48 h, 10 µM, compound concentration 10 uM, replicate 1
[12] = 48 h, 10 µM, compound concentration 10 uM, replicate 2

## CCc1nn(CCCN2CCN(c3cccc(Cl)c3)CC2)c(=O)n1CCOc1ccccc1.Cl [NEFAZODONE HYDROCHLORIDE]
[1]
  Population Apoptotic (%): 60%
  Population Fragmented Nuclei (%): 16%
  Population Healthy Nuclei (%): 47%
  Population Hoechst High Intensity Objects (%): 13%
  Population Membrane Permeable-Phenotype (%): 31%
  Population Mitochondria Different-Phenotype (%): 10%
  Population Mitotic Cells (%): 40%
  Population Normal (%): 86%
  Population Pyknosed Nuclei (%): 35%
  Population Tubulin-Different-Phenotype (%): 75%
  Total Cell Count: 176
[2]
  Population Apoptotic (%): 0%
  Population Fragmented Nuclei (%): 8%
  Population Healthy Nuclei (%): 89%
  Population Hoechst High Intensity Objects (%): 6%
  Population Membrane Permeable-Phenotype (%): 3%
  Population Mitochondria Different-Phenotype (%): 9%
  Population Mitotic Cells (%): 100%
  Population Normal (%): 93%
  Population Pyknosed Nuclei (%): 1%
  Population Tubulin-Different-Phenotype (%): 29%
  Total Cell Count: 68
[3]
  Population Apoptotic (%): 81%
  Population Fragmented Nuclei (%): 24%
  Population Healthy Nuclei (%): 45%
  Population Hoechst High Intensity Objects (%): 10%
  Population Membrane Permeable-Phenotype (%): 1%
  Population Mitochondria Different-Phenotype (%): 84%
  Population Mitotic Cells (%): 18%
  Population Normal (%): 89%
  Population Pyknosed Nuclei (%): 30%
  Population Tubulin-Different-Phenotype (%): 96%
  Total Cell Count: 157
[4]
  Population Apoptotic (%): 69%
  Population Fragmented Nuclei (%): 9%
  Population Healthy Nuclei (%): 69%
  Population Hoechst High Intensity Objects (%): 3%
  Population Membrane Permeable-Phenotype (%): 60%
  Population Mitochondria Different-Phenotype (%): 97%
  Population Mitotic Cells (%): 30%
  Population Normal (%): 96%
  Population Pyknosed Nuclei (%): 20%
  Population Tubulin-Different-Phenotype (%): 97%
  Total Cell Count: 61
[5]
  Population Apoptotic (%): 52%
  Population Fragmented Nuclei (%): 20%
  Population Healthy Nuclei (%): 57%
  Population Hoechst High Intensity Objects (%): 14%
  Population Membrane Permeable-Phenotype (%): 16%
  Population Mitochondria Different-Phenotype (%): 17%
  Population Mitotic Cells (%): 47%
  Population Normal (%): 85%
  Population Pyknosed Nuclei (%): 22%
  Population Tubulin-Different-Phenotype (%): 68%
  Total Cell Count: 175
[6]
  Population Apoptotic (%): 50%
  Population Fragmented Nuclei (%): 8%
  Population Healthy Nuclei (%): 85%
  Population Hoechst High Intensity Objects (%): 2%
  Population Membrane Permeable-Phenotype (%): 1%
  Population Mitochondria Different-Phenotype (%): 15%
  Population Mitotic Cells (%): 50%
  Population Normal (%): 97%
  Population Pyknosed Nuclei (%): 5%
  Population Tubulin-Different-Phenotype (%): 33%
  Total Cell Count: 71
[7]
  Population Apoptotic (%): 80%
  Population Fragmented Nuclei (%): 23%
  Population Healthy Nuclei (%): 58%
  Population Hoechst High Intensity Objects (%): 22%
  Population Membrane Permeable-Phenotype (%): 3%
  Population Mitochondria Different-Phenotype (%): 86%
  Population Mitotic Cells (%): 20%
  Population Normal (%): 77%
  Population Pyknosed Nuclei (%): 18%
  Population Tubulin-Different-Phenotype (%): 100%
  Total Cell Count: 177
[8]
  Population Fragmented Nuclei (%): 22%
  Population Healthy Nuclei (%): 56%
  Population Hoechst High Intensity Objects (%): 1%
  Population Membrane Permeable-Phenotype (%): 80%
  Population Mitochondria Different-Phenotype (%): 100%
  Population Normal (%): 98%
  Population Pyknosed Nuclei (%): 20%
  Total Cell Count: 72
[9]
  Population Apoptotic (%): 43%
  Population Fragmented Nuclei (%): 30%
  Population Healthy Nuclei (%): 58%
  Population Hoechst High Intensity Objects (%): 19%
  Population Membrane Permeable-Phenotype (%): 19%
  Population Mitochondria Different-Phenotype (%): 5%
  Population Mitotic Cells (%): 56%
  Population Normal (%): 80%
  Population Pyknosed Nuclei (%): 11%
  Population Tubulin-Different-Phenotype (%): 51%
  Total Cell Count: 178
[10]
  Population Apoptotic (%): 50%
  Population Healthy Nuclei (%): 67%
  Population Hoechst High Intensity Objects (%): 13%
  Population Membrane Permeable-Phenotype (%): 6%
  Population Mitochondria Different-Phenotype (%): 14%
  Population Mitotic Cells (%): 50%
  Population Normal (%): 86%
  Population Pyknosed Nuclei (%): 1%
  Population Tubulin-Different-Phenotype (%): 71%
  Total Cell Count: 127
[11]
  Population Apoptotic (%): 85%
  Population Fragmented Nuclei (%): 40%
  Population Healthy Nuclei (%): 55%
  Population Hoechst High Intensity Objects (%): 34%
  Population Membrane Permeable-Phenotype (%): 1%
  Population Mitochondria Different-Phenotype (%): 62%
  Population Mitotic Cells (%): 14%
  Population Normal (%): 65%
  Population Pyknosed Nuclei (%): 4%
  Population Tubulin-Different-Phenotype (%): 96%
  Total Cell Count: 257
[12]
  Population Apoptotic (%): 50%
  Population Fragmented Nuclei (%): 43%
  Population Healthy Nuclei (%): 54%
  Population Hoechst High Intensity Objects (%): 25%
  Population Membrane Permeable-Phenotype (%): 2%
  Population Mitochondria Different-Phenotype (%): 59%
  Population Mitotic Cells (%): 50%
  Population Normal (%): 75%
  Population Pyknosed Nuclei (%): 2%
  Population Tubulin-Different-Phenotype (%): 95%
  Total Cell Count: 232
